Experimental data from ChEMBL document CHEMBL1137710, “Synthesis and in vitro antitumor activity of new quinoxaline derivatives” (2009).

Assays:
Format in all cases: functional
[1] = tested on: HOP-62; test: Growth inhibition of human HOP62 cells after 48 hrs by sulforhodamine B assay; conditions: HOP-62, 48 h
How it was run: (§1)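 NCI 60-human-tumor-cell-line panel, with compounds tested over a 5-log dose range. Values are taken from dose-response curves as log10 molar concentrations: GI50 is 50% net growth inhibition, TGI is total growth inhibition, and LC50 is 50% net cell death.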

[2] = tested on: NCI-H460; test: Anticancer activity against human NCI-H460 cells assessed as cell growth at 100 uM after 48 hrs by sulforhodamine B assay; conditions: NCI-H460, 48 h, read-out: Activity
[3] = tested on: 786-0; test: Growth inhibition of human 786-0 cells after 48 hrs by sulforhodamine B assay; conditions: 786-0, 48 h; how it was run: as §1
[4] = tested on: OVCAR-3; test: Growth inhibition of human OVCAR-3 cells after 48 hrs by sulforhodamine B assay; conditions: OVCAR-3, 48 h; how it was run: as §1
[5] = tested on: NCI-H322M; test: Growth inhibition of human NCI-H322M cells after 48 hrs by sulforhodamine B assay; how it was run: as §1
[6] = tested on: IGROV-1; test: Growth inhibition of human IGROV1 cells after 48 hrs by sulforhodamine B assay; conditions: IGROV-1, 48 h; how it was run: as §1
[7] = tested on: SK-MEL-5; test: Growth inhibition of human SK-MEL-5 cells after 48 hrs by sulforhodamine B assay; conditions: SK-MEL-5, 48 h; how it was run: as §1
[8] = tested on: OVCAR-4; test: Growth inhibition of human OVCAR4 cells after 48 hrs by sulforhodamine B assay; conditions: OVCAR-4, 48 h; how it was run: as §1
[9] = tested on: SF-295; test: Growth inhibition of human SF295 cells after 48 hrs by sulforhodamine B assay; conditions: SF-295, 48 h; how it was run: as §1
[10] = Growth inhibition of human Hs 578T cells after 48 hrs by sulforhodamine B assay; how it was run: as §1
[11] = tested on: MCF7; test: Anticancer activity against human MCF7 cells assessed as cell growth at 100 uM after 48 hrs by sulforhodamine B assay; conditions: MCF7, 48 h, read-out: Activity
[12] = tested on: SK-OV-3; test: Growth inhibition of human SKOV3 cells after 48 hrs by sulforhodamine B assay; conditions: SK-OV-3, 48 h; how it was run: as §1
[13] = tested on: CAKI-1; test: Growth inhibition of human Caki1 cells after 48 hrs by sulforhodamine B assay; conditions: CAKI-1, 48 h; how it was run: as §1
[14] = tested on: OVCAR-8; test: Growth inhibition of human OVCAR8 cells after 48 hrs by sulforhodamine B assay; conditions: OVCAR-8, 48 h; how it was run: as §1
[15] = tested on: PC-3; test: Growth inhibition of human PC3 cells after 48 hrs by sulforhodamine B assay; conditions: PC-3, 48 h; how it was run: as §1
[16] = tested on: COLO 205; test: Growth inhibition of human COLO205 cells after 48 hrs by sulforhodamine B assay; conditions: COLO 205, 48 h; how it was run: as §1
[17] = tested on: SNB-19; test: Growth inhibition of human SNB19 cells after 48 hrs by sulforhodamine B assay; conditions: SNB-19, 48 h
How it was run: (§2)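 Run in the NCI 60-human-tumour-cell-line panel, tested over a 5-log dose range. Dose–response curves gave three values per cell line, each as a log10 molar concentration: GI50 (50% inhibition of net cell growth), TGI (total inhibition of net growth) and LC50 (50% net cell death). The mean graph midpoint is the arithmetic mean over all lines, with insensitive lines entered at the highest concentration tested.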

[18] = tested on: MCF7; test: Growth inhibition of human MCF7 cells after 48 hrs by sulforhodamine B assay; conditions: MCF7, 48 h; how it was run: as §1
[19] = tested on: OVCAR-5; test: Growth inhibition of human OVCAR5 cells after 48 hrs by sulforhodamine B assay; conditions: OVCAR-5, 48 h; how it was run: as §1
[20] = tested on: MDA-MB-231; test: Growth inhibition of human MDA-MB-231 cells after 48 hrs by sulforhodamine B assay; conditions: MDA-MB-231, 48 h; how it was run: as §1
[21] = tested on: SF-268; test: Growth inhibition of human SF268 cells after 48 hrs by sulforhodamine B assay; conditions: SF-268, 48 h; how it was run: as §1
[22] = tested on: MDA-MB-435; test: Growth inhibition of human MDA-MB-435 cells after 48 hrs by sulforhodamine B assay; conditions: MDA-MB-435, 48 h; how it was run: as §1
[23] = tested on: UO-31; test: Growth inhibition of human UO31 cells after 48 hrs by sulforhodamine B assay; conditions: UO-31, 48 h; how it was run: as §2
[24] = tested on: SF-268; test: Anticancer activity against human SF268 cells assessed as cell growth at 100 uM after 48 hrs by sulforhodamine B assay; conditions: SF-268, 48 h, read-out: Activity
[25] = tested on: TK-10; test: Growth inhibition of human TK10 cells after 48 hrs by sulforhodamine B assay; conditions: TK-10, 48 h; how it was run: as §2
[26] = tested on: KM12; test: Growth inhibition of human KM12 cells after 48 hrs by sulforhodamine B assay; conditions: KM12, 48 h; how it was run: as §1
[27] = tested on: UACC-257; test: Growth inhibition of human UACC257 cells after 48 hrs by sulforhodamine B assay; conditions: UACC-257, 48 h; how it was run: as §2
[28] = tested on: NCI-H460; test: Growth inhibition of human NCI-H460 cells after 48 hrs by sulforhodamine B assay; conditions: NCI-H460, 48 h; how it was run: as §1
[29] = tested on: U-251; test: Growth inhibition of human U251 cells after 48 hrs by sulforhodamine B assay; conditions: U-251, 48 h; how it was run: as §2
[30] = tested on: NCI-H522; test: Growth inhibition of human NCI-H522 cells after 48 hrs by sulforhodamine B assay; conditions: NCI-H522, 48 h; how it was run: as §1
[31] = read-out: pLC50 (the source's name) (converted)

## Nc1cc(N)c2nc(-c3ccccc3)c(Sc3ccc(F)cc3)nc2c1
[1]
  GI50: 16.6 µM
  LC50: 70.8 µM
[1]; read-out: pTGI (converted)
  TGI: 34.7 µM
[2]
  growth at 100 µM: 0%
[3]
  GI50: > 100 µM
[3]; [31]
  CC50: > 100 µM
[3]; read-out: pTGI (converted)
  TGI: > 100 µM
[4]
  GI50: 16.2 µM
[4]; [31]
  CC50: 69.2 µM
[4]; read-out: pTGI (converted)
  TGI: 33.9 µM
[5]
  GI50: 20.4 µM
  LC50: 70.8 µM
[5]; read-out: pTGI (converted)
  TGI: 38 µM
[6]
  GI50: 25.1 µM
[6]; [31]
  CC50: > 100 µM
[6]; read-out: pTGI (converted)
  TGI: > 100 µM
[7]
  GI50: 15.5 µM
[7]; [31]
  CC50: 70.8 µM
[7]; read-out: pTGI (converted)
  TGI: 33.1 µM
[8]
  GI50: 22.9 µM
[8]; [31]
  CC50: > 100 µM
[8]; read-out: pTGI (converted)
  TGI: 56.2 µM
[9]
  GI50: 13.8 µM
  LC50 (50% net cell kill): 64.6 µM
[9]; read-out: pTGI (converted)
  TGI: 30.2 µM
[10]
  GI50: 26.9 µM
[10]; [31]
  CC50: > 100 µM
[10]; read-out: pTGI (converted)
  TGI: 61.7 µM
[11]
  growth at 100 µM: 7%
[12]
  GI50: 15.8 µM
[12]; [31]
  CC50: 63.1 µM
[12]; read-out: pTGI (converted)
  TGI: 31.6 µM
[13]
  GI50: > 100 µM
[13]; [31]
  CC50: > 100 µM
[13]; read-out: pTGI (converted)
  TGI: > 100 µM
[14]
  GI50: 16.6 µM
[14]; [31]
  CC50: 72.4 µM
[14]; read-out: pTGI (converted)
  TGI: 34.7 µM
[15]
  GI50: > 100 µM
[15]; [31]
  CC50: > 100 µM
[15]; read-out: pTGI (converted)
  TGI: > 100 µM
[16]
  GI50: 21.9 µM
  LC50 (50% net cell kill): > 100 µM
[16]; read-out: pTGI (converted)
  TGI: 47.9 µM
[17]
  GI50: 20 µM
  LC50: 87.1 µM
[17]; read-out: pTGI (converted)
  TGI: 41.7 µM
[18]
  GI50: 20 µM
[18]; [31]
  CC50: > 100 µM
[18]; read-out: pTGI (converted)
  TGI: 63.1 µM
[19]
  GI50: 19.1 µM
[19]; [31]
  CC50: > 100 µM
[19]; read-out: pTGI (converted)
  TGI: 45.7 µM
[20]
  GI50: 17.4 µM
[20]; [31]
  CC50: 83.2 µM
[20]; read-out: pTGI (converted)
  TGI: 38 µM
[21]
  GI50: 17.8 µM
  LC50: 85.1 µM
[21]; read-out: pTGI (converted)
  TGI: 38.9 µM
[22]
  GI50: 16.2 µM
[22]; [31]
  CC50: 66.1 µM
[22]; read-out: pTGI (converted)
  TGI: 33.1 µM
[23]
  GI50: > 100 µM
[23]; [31]
  CC50: > 100 µM
[23]; read-out: pTGI (converted)
  TGI: > 100 µM
[24]
  growth at 100 µM: 0%
[25]
  GI50: > 100 µM
[25]; [31]
  CC50: > 100 µM
[25]; read-out: pTGI (converted)
  TGI: > 100 µM
[26]
  GI50: 20.9 µM
  LC50 (50% net cell kill): > 100 µM
[26]; read-out: pTGI (converted)
  TGI: 49 µM
[27]
  GI50: 16.6 µM
[27]; [31]
  CC50: 60.3 µM
[27]; read-out: pTGI (converted)
  TGI: 31.6 µM
[28]
  GI50: 21.9 µM
  LC50 (50% net cell kill): > 100 µM
[28]; read-out: pTGI (converted)
  TGI: 66.1 µM
[29]
  GI50: 16.2 µM
  LC50 (50% net cell kill): 61.7 µM
[29]; read-out: pTGI (converted)
  TGI: 31.6 µM
[30]
  GI50: > 100 µM
  LC50: > 100 µM
[30]; read-out: pTGI (converted)
  TGI: > 100 µM
